Assay [1] deals with HT-29. Kind of assay: Cytotoxicity against human HT-29 cells after 3 days by SRB assay. It counts as functional. The following applies: for EC50: HT-29, 72 h, read-out: ED50 (the source's name). The essentials:
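HT-29 colon cancer cells, trypsinized and seeded in 96-well plates, treated with compounds in DMSO (DMSO as negative control). Incubated 3 days at 37 °C, 5% CO2, then fixed, 30 min at room temperature, washed, dried overnight, stained with sulforhodamine B. Dye solubilized in tris-base buffer, absorbance read at 515 nm. Cytotoxicity calculated versus DMSO control, reported as ED50 (μM). Paclitaxel as positive control.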

For assay [2], the target named is T1, Nuclear factor NF-kappa-B p105 subunit (Homo sapiens) (UniProt P19838).
T1 sequence (whole entry): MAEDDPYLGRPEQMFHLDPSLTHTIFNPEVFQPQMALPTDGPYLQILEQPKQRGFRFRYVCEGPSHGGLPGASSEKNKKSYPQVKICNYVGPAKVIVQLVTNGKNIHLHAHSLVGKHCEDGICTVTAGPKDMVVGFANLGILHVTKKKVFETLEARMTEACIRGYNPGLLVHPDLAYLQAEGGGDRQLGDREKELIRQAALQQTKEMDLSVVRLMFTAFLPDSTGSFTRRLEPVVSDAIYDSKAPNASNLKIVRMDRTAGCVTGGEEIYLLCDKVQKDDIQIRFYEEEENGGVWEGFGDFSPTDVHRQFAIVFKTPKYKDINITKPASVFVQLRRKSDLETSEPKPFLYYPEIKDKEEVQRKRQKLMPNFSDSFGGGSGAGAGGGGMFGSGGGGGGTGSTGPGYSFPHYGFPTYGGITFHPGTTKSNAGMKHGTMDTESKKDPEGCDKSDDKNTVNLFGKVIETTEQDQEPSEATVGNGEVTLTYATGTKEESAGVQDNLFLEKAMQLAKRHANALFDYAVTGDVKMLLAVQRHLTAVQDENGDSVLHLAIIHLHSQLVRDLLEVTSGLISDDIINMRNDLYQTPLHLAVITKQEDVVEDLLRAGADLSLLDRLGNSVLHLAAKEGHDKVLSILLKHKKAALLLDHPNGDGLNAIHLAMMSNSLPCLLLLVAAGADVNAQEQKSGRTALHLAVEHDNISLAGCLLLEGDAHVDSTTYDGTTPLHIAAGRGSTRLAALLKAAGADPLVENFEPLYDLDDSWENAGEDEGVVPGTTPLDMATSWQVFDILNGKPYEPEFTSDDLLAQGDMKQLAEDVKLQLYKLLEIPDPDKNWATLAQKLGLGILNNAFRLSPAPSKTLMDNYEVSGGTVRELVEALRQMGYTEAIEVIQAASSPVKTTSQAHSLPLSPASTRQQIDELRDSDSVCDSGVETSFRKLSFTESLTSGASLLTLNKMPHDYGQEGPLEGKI
Briefly: Inhibition of NFkappa p50 isolated from nuclear extract of human HeLa cells assessed as blockade of binding to biotinylated consesus sequence by chemiluminescence assay. It counts as cell-free. Summed up:
(§1)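 ELISA-format transcription factor assay. HeLa nuclear extract was treated with samples, and activated p50 or p65 bound to a biotinylated consensus sequence was detected by chemiluminescence on a plate reader. IC50 reported in μM.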

Assay [3] deals with Transcription factor p65 (Homo sapiens) (UniProt Q04206). Briefly: Inhibition of NFkappa p65 isolated from nuclear extract of human HeLa cells assessed as blockade of binding to biotinylated consesus sequence by chemiluminescence assay. It counts as cell-free. The essentials:
as §1

Structures are written as SMILES. Activity calls are given as the source filed them. No cut-off for these calls is given here.

Transcription factor p65 (Homo sapiens), sequence (Q04206 whole entry): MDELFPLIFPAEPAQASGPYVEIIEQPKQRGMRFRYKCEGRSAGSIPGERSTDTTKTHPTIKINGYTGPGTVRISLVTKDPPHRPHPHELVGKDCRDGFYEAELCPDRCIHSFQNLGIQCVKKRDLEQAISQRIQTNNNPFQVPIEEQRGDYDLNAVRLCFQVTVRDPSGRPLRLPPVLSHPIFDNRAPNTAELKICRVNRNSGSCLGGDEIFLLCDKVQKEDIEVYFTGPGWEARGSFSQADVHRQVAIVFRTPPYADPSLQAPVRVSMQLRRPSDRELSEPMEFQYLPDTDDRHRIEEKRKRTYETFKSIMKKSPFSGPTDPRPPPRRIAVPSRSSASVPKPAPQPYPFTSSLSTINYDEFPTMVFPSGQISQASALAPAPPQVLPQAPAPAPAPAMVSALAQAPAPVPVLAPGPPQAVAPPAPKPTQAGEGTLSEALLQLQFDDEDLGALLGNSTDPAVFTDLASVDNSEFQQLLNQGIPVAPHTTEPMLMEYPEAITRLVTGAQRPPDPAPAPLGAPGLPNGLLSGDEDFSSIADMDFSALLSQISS

Take `CC(=O)O[C@H]1C(=O)[C@@]2(C)[C@H]([C@H](OC(=O)c3ccccc3)[C@]3(O)C[C@H](OC(=O)[C@H](O)[C@@H](NC(=O)c4ccccc4)c4ccccc4)C(C)=C1C3(C)C)[C@]1(OC(C)=O)CO[C@@H]1C[C@@H]2O` [PACLITAXEL]: the EC50 in assay [1] amounted to 0.0001 µM.

For the molecule `C[C@H]1[C@H](C)CC[C@]2(C(=O)O)CC[C@]3(C)C(=CC[C@@H]4[C@@]5(C)CC[C@H](O)C(C)(C)[C@@H]5CC[C@]43C)[C@H]12`, the result in assay [2], in assay [1] and in assay [3] was inactive.

In the case of `C=C(C)[C@H]1Cc2c(oc3c4c(cc(O)c3c2=O)OC(C)(C)C=C4)-c2c(O)cc(O)c(O)c21` [ARTOBILOXANTHONE], the EC50 in assay [1] is > 10 µM.

On to `C=C(C)c1cc2c(=O)c3c(O)c(CC=C(C)C)c(O)cc3oc2c2c1C(=O)C(O)=C(CC=C(C)C)C2=O` [ARTORIGIDIN C], for which, in assay [1], the EC50 is > 10 µM.

On to `CC(C)=CCc1c(O)cc2oc3c(cc4c5c(c(O)c(CC=C(C)C)c(O)c53)OC4(C)C)c(=O)c2c1O`, for which the result in assay [2], in assay [1] and in assay [3] was inactive.

Take `C=C(C)c1cc2c(=O)c3c(O)c(CC=C(C)C)c(O)cc3oc2c2c(O)c3c(c(O)c12)OC(C)(C)C=C3`: the outcome in assay [2], in assay [1] and in assay [3] was inactive.

Regarding `C=C(C)[C@@H]1CC[C@]2(C(=O)O)CC[C@]3(C)[C@H](CC[C@@H]4[C@@]5(C)CC[C@H](O)C(C)(C)[C@@H]5CC[C@]43C)[C@@H]12`, the outcome in assay [2], in assay [1] and in assay [3] was inactive.

On to `COc1cc(O)c2c(=O)c3cc4c5c(c(O)cc(O)c5c3oc2c1)OC4(C)C`, for which the outcome in assay [2], in assay [1] and in assay [3] was inactive.

Regarding `CC1(C)C=Cc2cc3c(cc2O1)Oc1cc(O)ccc1C(O)=C3` [ARTORISTILBENE], the EC50 in assay [1] is 10.7 µM.

For the origin of these results see ChEMBL document CHEMBL1158573, “Cytotoxic and NF-kappaB inhibitory constituents of Artocarpus rigida” (J Nat Prod, 2010).
